Experiment [1] has as its system T-24. Put plainly: Induction of ferroptosis in human T-24 cells assessed as increase in intracellular iron level at 8 uM in presence of Fer-1 by ICP-MS analysis (reference value: 860.2 +/- 62.3 pg). It counts as functional.
In experiment [2] the test system is T-24. The experiment in a line: Induction of ferroptosis in human T-24 cells assessed as increase in intracellular iron level at 6 uM by ICP-MS analysis (reference value: 860.2 +/- 62.3 pg). It counts as functional.
Experiment [3] deals with T-24. The experiment in a line: Induction of ferroptosis in human T-24 cells assessed as downregulation of xCT at <6 uM by Western blot analysis. It counts as functional, cell-based. As to conditions: dose microM <6. (In general: A western blot detects proteins with antibodies after separation by electrophoresis.)
For experiment [4], the system named is T-24. The experiment in a line: Induction of apoptosis in human T-24 cells assessed as early apoptotic cells at 6 uM in presence of zVAD incubated for 8 hrs by annexin V-FITC and PI staining based flow cytometry analysis (reference value: 3.37 %). The format is functional. In general terms: A flow cytometer gives signals particle by particle.
For experiment [5], the system named is T-24. The experiment in a line: Induction of autophagy in human T-24 cells assessed as effect on mTOR level at 6 to 12 uM incubated for 12 hrs by Western blot analysis. It counts as functional, cell-based. As to conditions: dose 6-12 µM.
Experiment [6] relates to T-24. The experiment in a line: Induction of apoptosis in human T-24 cells assessed as downregulation of Bcl2 at 2 to 6 uM measured upto 8 hrs by Western blot analysis. It counts as functional, cell-based. As to conditions: dose 2-6 µM, time hrs <=8.
The test system of experiment [7] is T-24. Put plainly: Induction of mitochondrial membrane potential disruption in human T-24 cells assessed as ratio of green/red fluorescence intensity by JC-1 dye based flow cytometry analysis. As to conditions: dose 4-12 µM. It counts as functional, cell-based. The essentials:
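T24 cells exposed to 0, 4, 8 and 12 µM and stained with JC-1. Red J-aggregate fluorescence (high ΔΨm, p1 region) and green monomer fluorescence (low ΔΨm, p2 region) were read by flow cytometry and quantified on a fluorescence spectrophotometer. Result is given as the green/red intensity ratio.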

Experiment [8] relates to T-24. Put plainly: Induction of ferroptosis in human T-24 cells assessed as increase in IREB2 expression by Western blot analysis. The format is functional, cell-based. As to conditions: dose 6-12 µM.
Experiment [9] relates to T-24. Put plainly: Induction of ferroptosis in human T-24 cells assessed as cellular GPx4 level at 14 uM by HPLC-EC analysis (reference value: 1.71 +/- 0.07 U/mg). The format is functional.
The subject of experiment [10] is T-24. Put plainly: Induction of autophagy in human T-24 cells assessed as effect on PI3K level at 6 to 12 uM incubated for 12 hrs by Western blot analysis. It counts as functional, cell-based. To be noted: dose 6-12 µM.

The source of these data is ChEMBL document CHEMBL4765435, “Synthesis and in vitro anti-bladder cancer activity evaluation of quinazolinyl-arylurea derivatives” (Eur J Med Chem, 2020).

Active and inactive are the calls of the source. No cut-off for these calls is given here.

Turning to `O=C(Nc1cccc(CNc2ncnc3ccccc23)c1)Nc1ccc(Cl)c(Cl)c1`, the Activity in the experiment with T-24 [1] was 1079.4 pg; in the experiment on T-24 [2], 1152.3 pg; in the experiment on T-24 [4], 9.75%; in the experiment on T-24 [7], “Dose-dependent effect”; in the experiment with T-24 [8] it was “Dose-dependent effect”; with T-24 [9], 1.17 U/mg. Moreover, the result in the experiment on T-24 [3] was inactive. The outcome with T-24 [5], in the experiment on T-24 [6] and in the experiment on T-24 [10] was Active.
